Source: publication PMC3620022 (Molecular cancer therapeutics, 2012)
Substitutions are numbered along the chain they refer to. Several values for one entry are separate records, joined by “and”; a condition that tells them apart may be missing. Equal values may be shown once.

Key:
MDA-MB-231 cells = assay: MDA-MB-231 cell proliferation assay; format: cell-based, human
[1] = molecular target: T1, recombinant GAC (residues 128-603) (Mus musculus, UniProt D3Z7P3); assay: Recombinant GAC two-step glutaminase assay; format: biochemical; conditions: for inhibition of phosphate-activated enzyme: GAC activated by inorganic phosphate before inhibitor
T1 sequence (D3Z7P3 128-603 isoform D3Z7P3-2): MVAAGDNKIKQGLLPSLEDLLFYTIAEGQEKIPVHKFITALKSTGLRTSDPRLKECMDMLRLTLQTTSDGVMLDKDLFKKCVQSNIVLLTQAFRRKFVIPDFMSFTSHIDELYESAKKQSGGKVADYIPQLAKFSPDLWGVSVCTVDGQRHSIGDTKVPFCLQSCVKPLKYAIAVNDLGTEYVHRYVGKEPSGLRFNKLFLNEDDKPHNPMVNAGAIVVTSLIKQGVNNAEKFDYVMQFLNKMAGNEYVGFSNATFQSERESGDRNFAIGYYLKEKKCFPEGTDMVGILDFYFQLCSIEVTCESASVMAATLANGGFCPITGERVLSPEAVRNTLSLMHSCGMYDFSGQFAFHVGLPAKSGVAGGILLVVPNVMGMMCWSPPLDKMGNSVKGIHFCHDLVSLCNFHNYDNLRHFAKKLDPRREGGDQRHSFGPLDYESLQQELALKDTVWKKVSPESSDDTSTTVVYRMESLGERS

F532L GAC mutant = molecular target: T2, F532L GAC mutant (Mus musculus, UniProt D3Z7P3, F532L); assay: Recombinant protein assay with F532L GAC mutant; format: biochemical; conditions: concentrations up to 50 μM
T2 sequence (D3Z7P3 72-603 isoform D3Z7P3-2 F532L): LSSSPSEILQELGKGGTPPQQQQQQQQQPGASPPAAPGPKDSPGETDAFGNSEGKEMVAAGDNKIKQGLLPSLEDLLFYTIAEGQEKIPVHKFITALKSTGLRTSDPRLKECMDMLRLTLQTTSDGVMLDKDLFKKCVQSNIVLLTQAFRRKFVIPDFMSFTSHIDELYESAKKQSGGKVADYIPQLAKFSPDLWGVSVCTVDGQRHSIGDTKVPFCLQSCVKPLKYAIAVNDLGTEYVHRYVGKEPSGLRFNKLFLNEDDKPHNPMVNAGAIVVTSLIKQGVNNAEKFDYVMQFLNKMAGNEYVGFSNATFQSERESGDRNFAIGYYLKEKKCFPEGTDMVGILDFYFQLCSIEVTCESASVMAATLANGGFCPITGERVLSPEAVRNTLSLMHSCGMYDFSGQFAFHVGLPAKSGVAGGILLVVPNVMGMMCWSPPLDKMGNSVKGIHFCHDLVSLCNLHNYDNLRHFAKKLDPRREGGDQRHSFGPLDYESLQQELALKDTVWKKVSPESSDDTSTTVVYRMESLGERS
Summary of the method: (§1)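 Mouse GAC residues 72-603 in pET28a, wild type or site-directed mutant. Inhibitor in DMSO mixed with 50 nM enzyme and 21 mM glutamine in pH 8.6 Tris-acetate, then inorganic phosphate (136 mM) added; 10 min at 37°C; acid quench. Glutamate read by glutamate dehydrogenase/NAD coupling, A340 after 45 min room temperature against NAD-free blank; duplicates. IC50 from fixed-slope inhibitor curve fit.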

[2] = molecular target: T3, full-length wild-type GAC (Δ72 GAC) (Mus musculus, UniProt D3Z7P3); assay: Recombinant protein assay with full-length wild-type GAC; format: biochemical
T3 sequence (D3Z7P3 72-603 isoform D3Z7P3-2): T2 sequence (D3Z7P3 72-603 isoform D3Z7P3-2 F532L) with L461F
Summary of the method: as §1

R539L GAC mutant = molecular target: T4, R539L GAC mutant (Mus musculus, UniProt D3Z7P3, R539L); assay: Recombinant protein assay with R539L GAC mutant; format: biochemical; conditions: concentrations up to 50 μM
T4 sequence (D3Z7P3 72-603 isoform D3Z7P3-2 R539L): T2 sequence (D3Z7P3 72-603 isoform D3Z7P3-2 F532L) with L461F, R468L
Summary of the method: as §1

SMILES | IC50 (MDA-MB-231 cells; MDA-MB-231 cell proliferation) | inhibition of phosphate-activated enzyme [1] | inhibition of mutant (F532L GAC mutant) | IC50 (MDA-MB-231 cells; Homo sapiens, MDA-MB-231) | IC50 [2] | inhibition at 10 µM [1] | inhibition at 25 µM [1] | inhibition at 50 µM [1] | IC50 ([1]; IC50, GAC 50 nM, glutamine 21 mM, phosphate 136 mM, 10 min, fixed slope inhibitor model, shorter GAC construct) | inhibition of mutant (R539L GAC mutant)
O=C(Cc1ccccc1)Nc1nnc(CCSCCc2nnc(NC(=O)Cc3ccccc3)s2)s1 [BPTES, reference compound] | 3 µM | able to do so |  |  |  |  |  |  |  | 
CN(C)c1ccc(C2Nc3ccc4ccccc4c3C3=C2C(=O)CC(C)(C)C3)cc1Br (centres unmarked) [compound 968, 5-(3-bromo-4-(dimethylamino)phenyl)-2,2-dimethyl-2,3,5,6-tetrahydrobenzo[a]phenanthridin-4(1H)-one] |  | unable to inhibit the phosphate-activated enzyme | detectable inhibition was not observed | 4.2 µM | 19 µM | 21 ± 5% | 94 ± 1% | 95 ± 1% | 9.3 µM and ~10 µM | detectable inhibition was not observed
